Measurements published in ChEMBL document CHEMBL1139352, “Synthesis and evaluation of novel inhibitors of Pim-1 and Pim-2 protein kinases” (J Med Chem, 2009).

Experiments:
[1] = target: Serine/threonine-protein kinase Sgk1 (Homo sapiens) (UniProt O00141); assay: Inhibition of SGK1 at 5 uM
Mus musculus [2] = assay: Toxicity in Swiss Webster mouse assessed as K+ level at 50 mg/kg, ip daily for 7 days measured after 7 days; format: organism-based; design: dose 50 mg/kg, route intraperitoneal; conditions: in vivo, 168 h
Mus musculus [3] = assay: Toxicity in Swiss Webster mouse assessed as glucose level at 50 mg/kg, ip daily for 7 days measured after 7 days; format: organism-based; design: dose 50 mg/kg, route intraperitoneal; conditions: in vivo, 168 h
[4] = target: Tyrosine-protein kinase Fyn (Homo sapiens) (UniProt P06241); assay: Inhibition of FYN at 5 uM
[5] = target: 3-phosphoinositide-dependent protein kinase 1 (PDPK1) (Homo sapiens) (UniProt O15530); assay: Inhibition of PDK1 at 5 uM
[6] = target: Protein kinase C zeta type (Homo sapiens) (UniProt Q05513); assay: Inhibition of PKCzeta at 5 uM
[7] = target: Insulin receptor (Homo sapiens) (UniProt P06213); assay: Inhibition of INSR at 5 uM
[8] = target: Ribosomal protein S6 kinase beta-1 (Homo sapiens) (UniProt P23443); assay: Inhibition of p70S6K at 5 uM
[9] = target: RAC-beta serine/threonine-protein kinase (Homo sapiens) (UniProt P31751); assay: Inhibition of AKT2 at 5 uM
[10] = target: Serine/threonine-protein kinase PLK1 (Homo sapiens) (UniProt P53350); assay: Inhibition of PLK1 at 5 uM
Mus musculus [11] = assay: Toxicity in Swiss Webster mouse assessed as hemoglobin level at 3 mg/kg, ip daily for 7 days measured after 7 days; format: organism-based; design: dose 3 mg/kg, route intraperitoneal
Mus musculus [12] = assay: Toxicity in Swiss Webster mouse assessed as glucose level at 10 mg/kg, ip daily for 7 days measured after 7 days; format: organism-based; design: dose 10 mg/kg, route intraperitoneal; conditions: in vivo, 168 h
Mus musculus [13] = assay: Toxicity in Swiss Webster mouse assessed as white blood cell count at 10 mg/kg, ip daily for 7 days measured after 7 days; format: organism-based; design: dose 10 mg/kg, route intraperitoneal; conditions: in vivo, 168 h
Summary of the method: (§1)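 Six-week-old female Swiss Webster mice (about 25 g) received intraperitoneal injections daily for 7 days. Doses were 3, 10 or 50 mg/kg, with a vehicle group (30% PEG-400, 5% Tween-80, 65% DMSO). Values are reported as ranges per group.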

[14] = target: Serine/threonine-protein kinase 3 (Homo sapiens) (UniProt Q13188); assay: Inhibition of MST2 at 5 uM
Mus musculus [15] = assay: Toxicity in Swiss Webster mouse assessed as K+ level at 3 mg/kg, ip daily for 7 days measured after 7 days; format: organism-based; design: dose 3 mg/kg, route intraperitoneal; conditions: in vivo, 168 h
Mus musculus [16] = assay: Toxicity in Swiss Webster mouse assessed as monocyte count at 10 mg/kg, ip daily for 7 days measured after 7 days; format: organism-based; design: dose 10 mg/kg, route intraperitoneal; conditions: in vivo, 168 h
Mus musculus [17] = assay: Toxicity in Swiss Webster mouse assessed as white blood cell count at 50 mg/kg, ip daily for 7 days measured after 7 days; format: organism-based; design: dose 50 mg/kg, route intraperitoneal; conditions: in vivo, 168 h; summary of the method: as §1
[18] = target: Dual specificity tyrosine-phosphorylation-regulated kinase 1A (Homo sapiens) (UniProt Q13627); assay: Inhibition of DYRK1alpha at 5 uM
[19] = target: Serine/threonine-protein kinase MARK1 (Homo sapiens) (UniProt Q9P0L2); assay: Inhibition of MARK1 at 5 uM
[20] = target: Epidermal growth factor receptor (Homo sapiens) (UniProt P00533); assay: Inhibition of EGFR at 5 uM
Mus musculus [21] = assay: Toxicity in Swiss-Webster mouse at 50 mg/kg, ip daily for 5 days; format: organism-based; design: dose 50 mg/kg, route intraperitoneal; conditions: in vivo, 120 h
[22] = Inhibition of PKGalpha at 5 uM
Mus musculus [23] = assay: Toxicity in Swiss Webster mouse assessed as blood urea nitrogen level at 10 mg/kg, ip daily for 7 days measured after 7 days; format: organism-based; design: dose 10 mg/kg, route intraperitoneal; conditions: in vivo, 168 h
Mus musculus [24] = assay: Toxicity in Swiss Webster mouse assessed as phosphate level at 50 mg/kg, ip daily for 7 days measured after 7 days; format: organism-based; design: dose 50 mg/kg, route intraperitoneal; conditions: in vivo, 168 h
[25] = target: Tyrosine-protein kinase Lck (Homo sapiens) (UniProt P06239); assay: Inhibition of LCK at 5 uM
[26] = target: RAC-alpha serine/threonine-protein kinase (Homo sapiens) (UniProt P31749); assay: Inhibition of AKT1 at 5 uM
Mus musculus [27] = assay: Toxicity in Swiss Webster mouse assessed as granulocyte count at 50 mg/kg, ip daily for 7 days measured after 7 days; format: organism-based; design: dose 50 mg/kg, route intraperitoneal; conditions: in vivo, 168 h
Mus musculus [28] = assay: Toxicity in Swiss Webster mouse assessed as alanine aminotransferase level at 50 mg/kg, ip daily for 7 days measured after 7 days; format: organism-based; design: dose 50 mg/kg, route intraperitoneal; conditions: in vivo, 168 h
[29] = target: Mitogen-activated protein kinase kinase kinase kinase 4 (Homo sapiens) (UniProt O95819); assay: Inhibition of HGK at 5 uM
[30] = target: Tyrosine-protein kinase JAK2 (Homo sapiens) (UniProt O60674); assay: Inhibition of JAK2 at 5 uM
Mus musculus [31] = assay: Toxicity in Swiss Webster mouse assessed as creatinine level at 3 mg/kg, ip daily for 7 days measured after 7 days; format: organism-based; design: dose 3 mg/kg, route intraperitoneal; conditions: in vivo, 168 h
Mus musculus [32] = assay: Toxicity in Swiss Webster mouse assessed as creatinine level at 50 mg/kg, ip daily for 7 days measured after 7 days; format: organism-based; design: dose 50 mg/kg, route intraperitoneal; conditions: in vivo, 168 h
[33] = target: Hepatocyte growth factor receptor (Homo sapiens) (UniProt P08581); assay: Inhibition of MET at 5 uM
[34] = target: Serine/threonine-protein kinase D2 (Homo sapiens) (UniProt Q9BZL6); assay: Inhibition of PKD2 at 5 uM
Mus musculus [35] = assay: Toxicity in Swiss Webster mouse assessed as white blood cell count at 3 mg/kg, ip daily for 7 days measured after 7 days; format: organism-based; design: dose 3 mg/kg, route intraperitoneal; conditions: in vivo, 168 h; summary of the method: as §1
[36] = target: Cyclin-dependent kinase 2 (Homo sapiens) (UniProt P24941); assay: Inhibition of CDK2 at 5 uM
Mus musculus [37] = assay: Toxicity in Swiss Webster mouse assessed as amylase level at 3 mg/kg, ip daily for 7 days measured after 7 days; format: organism-based; design: dose 3 mg/kg, route intraperitoneal; conditions: in vivo, 168 h
Mus musculus [38] = assay: Toxicity in Swiss Webster mouse assessed as lymphocyte count at 10 mg/kg, ip daily for 7 days measured after 7 days; format: organism-based; design: dose 10 mg/kg, route intraperitoneal; conditions: in vivo, 168 h
[39] = target: Protein kinase C beta type (Homo sapiens) (UniProt P05771); assay: Inhibition of PKCbeta2 at 5 uM
Mus musculus [40] = assay: Toxicity in Swiss Webster mouse assessed as hemoglobin level at 50 mg/kg, ip daily for 7 days measured after 7 days; format: organism-based; design: dose 50 mg/kg, route intraperitoneal; conditions: in vivo, 168 h
[41] = target: Receptor-type tyrosine-protein kinase FLT3 (Homo sapiens) (UniProt P36888); assay: Inhibition of FLT3 at 5 uM
[42] = target: RAC-gamma serine/threonine-protein kinase (Homo sapiens) (UniProt Q9Y243); assay: Inhibition of AKT3 at 5 uM
[43] = target: Tyrosine-protein kinase SYK (Homo sapiens) (UniProt P43405); assay: Inhibition of SYK at 5 uM
[44] = target: Rho-associated protein kinase 2 (Homo sapiens) (UniProt O75116); assay: Inhibition of ROCK2 at 5 uM
[45] = target: Tyrosine-protein kinase ABL1 (Homo sapiens) (UniProt P00519); assay: Inhibition of ABL at 5 uM
[46] = target: Mitogen-activated protein kinase 9 (Homo sapiens) (UniProt P45984); assay: Inhibition of JNK2 at 5 uM
[47] = target: Proto-oncogene tyrosine-protein kinase Src (Homo sapiens) (UniProt P12931); assay: Inhibition of SRC at 5 uM

Serine/threonine-protein kinase Sgk1 (Homo sapiens), sequence (O00141 whole entry): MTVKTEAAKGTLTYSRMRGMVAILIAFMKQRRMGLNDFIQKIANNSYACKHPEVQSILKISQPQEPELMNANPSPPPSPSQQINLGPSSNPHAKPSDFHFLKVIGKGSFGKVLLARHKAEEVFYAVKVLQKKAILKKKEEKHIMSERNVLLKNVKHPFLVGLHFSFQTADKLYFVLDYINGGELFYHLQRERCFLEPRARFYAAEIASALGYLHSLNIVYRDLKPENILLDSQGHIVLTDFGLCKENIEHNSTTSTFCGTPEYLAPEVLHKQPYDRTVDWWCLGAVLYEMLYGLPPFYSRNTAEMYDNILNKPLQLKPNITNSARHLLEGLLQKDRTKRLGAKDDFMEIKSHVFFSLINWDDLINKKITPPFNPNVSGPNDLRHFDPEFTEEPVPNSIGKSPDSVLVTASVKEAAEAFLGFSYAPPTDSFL
Tyrosine-protein kinase Lck (Homo sapiens), sequence (P06239 2-509 limits assumed): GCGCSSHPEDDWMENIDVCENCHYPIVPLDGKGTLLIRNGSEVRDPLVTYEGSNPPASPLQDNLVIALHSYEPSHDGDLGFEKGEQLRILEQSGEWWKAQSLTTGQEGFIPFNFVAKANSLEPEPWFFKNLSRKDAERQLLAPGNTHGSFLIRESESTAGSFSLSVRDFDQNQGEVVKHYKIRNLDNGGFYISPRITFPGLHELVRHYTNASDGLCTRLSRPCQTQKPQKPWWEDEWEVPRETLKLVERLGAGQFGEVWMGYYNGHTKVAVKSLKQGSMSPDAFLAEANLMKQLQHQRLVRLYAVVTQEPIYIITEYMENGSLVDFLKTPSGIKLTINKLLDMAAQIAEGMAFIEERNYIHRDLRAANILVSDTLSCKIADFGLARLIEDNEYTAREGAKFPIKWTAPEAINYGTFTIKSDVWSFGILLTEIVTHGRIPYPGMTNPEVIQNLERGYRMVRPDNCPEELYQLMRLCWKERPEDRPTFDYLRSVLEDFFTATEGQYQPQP
Protein kinase C zeta type (Homo sapiens), sequence (Q05513 whole entry): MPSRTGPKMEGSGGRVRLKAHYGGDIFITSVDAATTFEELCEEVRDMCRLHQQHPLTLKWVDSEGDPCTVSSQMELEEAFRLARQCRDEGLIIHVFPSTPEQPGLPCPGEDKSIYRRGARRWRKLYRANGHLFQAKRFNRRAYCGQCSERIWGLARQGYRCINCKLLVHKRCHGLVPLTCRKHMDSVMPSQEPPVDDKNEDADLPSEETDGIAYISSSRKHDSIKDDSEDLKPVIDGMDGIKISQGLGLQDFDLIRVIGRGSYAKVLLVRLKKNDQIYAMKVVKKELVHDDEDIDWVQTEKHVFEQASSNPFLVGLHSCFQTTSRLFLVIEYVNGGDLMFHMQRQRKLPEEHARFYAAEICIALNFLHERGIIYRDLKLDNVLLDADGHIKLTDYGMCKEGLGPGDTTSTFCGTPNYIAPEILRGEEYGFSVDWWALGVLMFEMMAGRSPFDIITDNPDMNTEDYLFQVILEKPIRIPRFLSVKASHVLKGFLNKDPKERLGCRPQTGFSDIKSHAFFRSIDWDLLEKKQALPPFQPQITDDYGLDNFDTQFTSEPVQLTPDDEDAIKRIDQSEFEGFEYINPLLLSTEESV
RAC-gamma serine/threonine-protein kinase (Homo sapiens), sequence (Q9Y243 whole entry): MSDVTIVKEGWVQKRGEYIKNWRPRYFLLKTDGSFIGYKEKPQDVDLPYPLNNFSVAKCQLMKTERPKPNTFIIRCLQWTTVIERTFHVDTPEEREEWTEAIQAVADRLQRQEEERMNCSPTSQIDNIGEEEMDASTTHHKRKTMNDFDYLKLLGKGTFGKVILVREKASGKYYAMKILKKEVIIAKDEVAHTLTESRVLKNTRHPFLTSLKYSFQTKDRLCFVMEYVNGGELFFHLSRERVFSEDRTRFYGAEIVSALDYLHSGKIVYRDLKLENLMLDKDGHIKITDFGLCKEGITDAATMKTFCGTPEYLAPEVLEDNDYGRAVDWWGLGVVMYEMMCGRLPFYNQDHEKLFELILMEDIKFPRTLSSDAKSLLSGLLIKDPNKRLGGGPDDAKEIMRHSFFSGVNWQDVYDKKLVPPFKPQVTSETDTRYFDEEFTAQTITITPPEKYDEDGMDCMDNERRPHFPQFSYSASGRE
Receptor-type tyrosine-protein kinase FLT3 (Homo sapiens), sequence (P36888 whole entry): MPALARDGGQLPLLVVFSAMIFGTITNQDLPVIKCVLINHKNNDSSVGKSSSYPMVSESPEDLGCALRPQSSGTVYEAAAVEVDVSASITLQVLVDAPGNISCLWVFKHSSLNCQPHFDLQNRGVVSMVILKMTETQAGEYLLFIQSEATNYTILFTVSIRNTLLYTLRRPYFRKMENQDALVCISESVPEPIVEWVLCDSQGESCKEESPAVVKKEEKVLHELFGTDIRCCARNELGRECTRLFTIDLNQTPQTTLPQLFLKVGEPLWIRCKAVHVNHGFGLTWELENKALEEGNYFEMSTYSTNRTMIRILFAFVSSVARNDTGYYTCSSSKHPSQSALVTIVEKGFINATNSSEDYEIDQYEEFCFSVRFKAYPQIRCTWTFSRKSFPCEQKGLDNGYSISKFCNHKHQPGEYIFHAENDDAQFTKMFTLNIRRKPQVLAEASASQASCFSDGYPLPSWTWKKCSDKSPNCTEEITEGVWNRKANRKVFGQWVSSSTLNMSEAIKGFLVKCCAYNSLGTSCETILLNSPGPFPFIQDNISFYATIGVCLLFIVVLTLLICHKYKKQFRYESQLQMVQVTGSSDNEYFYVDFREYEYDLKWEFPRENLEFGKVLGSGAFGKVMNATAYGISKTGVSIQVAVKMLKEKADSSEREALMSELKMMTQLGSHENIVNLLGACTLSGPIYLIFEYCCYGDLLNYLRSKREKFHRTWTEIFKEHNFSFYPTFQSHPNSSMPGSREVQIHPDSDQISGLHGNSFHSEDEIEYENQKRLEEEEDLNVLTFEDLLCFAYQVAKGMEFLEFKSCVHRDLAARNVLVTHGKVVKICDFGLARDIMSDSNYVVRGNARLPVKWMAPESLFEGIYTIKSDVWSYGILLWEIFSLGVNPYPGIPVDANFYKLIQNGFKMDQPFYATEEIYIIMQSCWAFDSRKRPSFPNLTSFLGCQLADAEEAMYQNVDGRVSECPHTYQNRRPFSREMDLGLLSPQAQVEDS
Serine/threonine-protein kinase D2 (Homo sapiens), sequence (Q9BZL6 whole entry): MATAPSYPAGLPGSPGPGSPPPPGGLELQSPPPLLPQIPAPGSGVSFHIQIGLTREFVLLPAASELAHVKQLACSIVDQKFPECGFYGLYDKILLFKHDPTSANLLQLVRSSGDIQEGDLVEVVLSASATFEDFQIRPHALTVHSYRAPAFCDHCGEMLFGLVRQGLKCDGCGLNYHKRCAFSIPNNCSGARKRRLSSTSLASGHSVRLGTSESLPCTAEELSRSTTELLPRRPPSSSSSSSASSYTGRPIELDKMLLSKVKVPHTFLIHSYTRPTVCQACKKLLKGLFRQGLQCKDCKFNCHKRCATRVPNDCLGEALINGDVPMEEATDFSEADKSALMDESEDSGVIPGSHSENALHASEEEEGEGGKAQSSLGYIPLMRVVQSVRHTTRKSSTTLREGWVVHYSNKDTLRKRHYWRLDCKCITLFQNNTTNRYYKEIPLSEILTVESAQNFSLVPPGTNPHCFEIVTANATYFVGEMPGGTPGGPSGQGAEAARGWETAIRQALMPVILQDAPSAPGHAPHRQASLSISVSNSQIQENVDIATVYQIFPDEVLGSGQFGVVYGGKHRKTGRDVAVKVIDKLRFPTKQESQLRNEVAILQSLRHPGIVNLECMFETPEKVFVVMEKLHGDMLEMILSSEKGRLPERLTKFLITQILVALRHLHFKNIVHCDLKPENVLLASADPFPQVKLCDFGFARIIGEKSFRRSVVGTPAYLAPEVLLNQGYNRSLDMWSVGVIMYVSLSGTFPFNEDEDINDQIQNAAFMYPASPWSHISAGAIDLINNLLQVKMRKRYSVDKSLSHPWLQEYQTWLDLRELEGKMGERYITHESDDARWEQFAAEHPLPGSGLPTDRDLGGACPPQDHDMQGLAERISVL
Protein kinase C beta type (Homo sapiens), sequence (P05771 2-671 limits assumed): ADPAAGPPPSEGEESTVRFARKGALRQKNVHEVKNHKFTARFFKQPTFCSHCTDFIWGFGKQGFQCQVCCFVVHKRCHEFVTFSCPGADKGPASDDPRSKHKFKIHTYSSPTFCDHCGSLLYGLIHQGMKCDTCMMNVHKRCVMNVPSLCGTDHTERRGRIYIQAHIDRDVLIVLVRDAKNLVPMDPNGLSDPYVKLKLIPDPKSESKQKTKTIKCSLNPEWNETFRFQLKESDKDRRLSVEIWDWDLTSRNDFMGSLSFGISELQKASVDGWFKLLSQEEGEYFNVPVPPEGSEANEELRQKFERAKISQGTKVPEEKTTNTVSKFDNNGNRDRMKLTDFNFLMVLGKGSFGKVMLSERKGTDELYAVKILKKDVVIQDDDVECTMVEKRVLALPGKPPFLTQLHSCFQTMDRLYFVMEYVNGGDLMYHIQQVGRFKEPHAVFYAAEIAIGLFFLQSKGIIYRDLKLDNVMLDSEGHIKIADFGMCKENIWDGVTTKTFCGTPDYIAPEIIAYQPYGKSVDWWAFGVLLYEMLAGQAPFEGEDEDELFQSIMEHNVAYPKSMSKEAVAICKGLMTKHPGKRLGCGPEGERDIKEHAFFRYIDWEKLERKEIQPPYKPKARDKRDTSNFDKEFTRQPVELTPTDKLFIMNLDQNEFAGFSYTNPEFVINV
Serine/threonine-protein kinase 3 (Homo sapiens), sequence (Q13188 whole entry): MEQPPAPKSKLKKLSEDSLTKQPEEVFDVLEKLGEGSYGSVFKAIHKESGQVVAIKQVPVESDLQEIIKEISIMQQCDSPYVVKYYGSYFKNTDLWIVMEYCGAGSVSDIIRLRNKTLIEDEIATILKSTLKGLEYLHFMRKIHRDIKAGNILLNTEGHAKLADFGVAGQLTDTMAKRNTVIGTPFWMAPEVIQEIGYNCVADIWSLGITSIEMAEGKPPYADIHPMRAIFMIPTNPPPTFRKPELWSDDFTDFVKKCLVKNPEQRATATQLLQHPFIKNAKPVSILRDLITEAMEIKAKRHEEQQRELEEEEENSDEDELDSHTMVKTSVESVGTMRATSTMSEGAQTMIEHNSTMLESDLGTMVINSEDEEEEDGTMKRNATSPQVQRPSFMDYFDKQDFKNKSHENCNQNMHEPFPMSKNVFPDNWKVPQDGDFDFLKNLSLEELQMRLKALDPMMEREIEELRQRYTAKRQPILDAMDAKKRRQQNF

Work on `CCCOc1ccc(/C=C2\SC(=O)NC2=O)cc1` yielded an inhibition [1] of 5%, an Activity (Mus musculus [2]) of 6.3 mmol/L and an Activity (Mus musculus [3]) of 136 mg/dL. It also gave an inhibition [4] of 0%, an inhibition [5] of 1% and an inhibition [6] of 3%. For the same molecule, the inhibition [7] was 4%, the inhibition [8] was 8% and the inhibition [9] was -1%. The inhibition [10] was 9%, the Activity (Mus musculus [11]) was 12.8 g/dL and the Activity (Mus musculus [12]) was 87 mg/dL. For the same molecule, the Activity (Mus musculus [13]) was 4.95 ×10⁹ /L, the inhibition [14] was 1% and the Activity (Mus musculus [15]) was 7.3 mmol/L. For the same molecule, the Activity (Mus musculus [16]) was 0.08 ×10⁹ /L, the Activity (Mus musculus [17]) was 3.65 ×10⁹ /L and the inhibition [18] was 68%. The inhibition [19] was -6%, the inhibition [20] was -3% and the Activity (Mus musculus [21]) was “Non-toxic”. For the same molecule, the inhibition [22] was 0%, the Activity (Mus musculus [23]) was 11 mg/dL and the Activity (Mus musculus [24]) was 5.5 mg/dL. It also gave an inhibition [25] of 3%, an inhibition [26] of 6% and an Activity (Mus musculus [27]) of 0.08 ×10⁹ /L. It also gave an Activity (Mus musculus [28]) of 37 U/L, an inhibition [29] of 9% and an inhibition [30] of 18%. For the same molecule, the Activity (Mus musculus [31]) was 0.2 mg/dL, the Activity (Mus musculus [32]) was 0.2 mg/dL and the inhibition [33] was -6%. The inhibition [34] was -3%, the Activity (Mus musculus [35]) was 3.73 ×10⁹ /L and the inhibition [36] was -2%. It also gave an Activity (Mus musculus [37]) of 878 U/L, an Activity (Mus musculus [38]) of 3.94 ×10⁹ /L and an inhibition [39] of -1%. It also gave an Activity (Mus musculus [40]) of 12.2 g/dL, an inhibition [41] of 1% and an inhibition [42] of 3%. The inhibition [43] was -3%, the inhibition [44] was 5% and the inhibition [45] was 6%. It also gave an inhibition [46] of 14% and an inhibition [47] of 4%.
